Laboratory results: ChEMBL document CHEMBL3596118, “Synthesis and antiproliferative activity of imidazo[1,2-a]pyrimidine Mannich bases” (2015)

Assays:
Type in all cases: functional
A549 = test: Growth inhibition of human A549 cells after 48 hrs by SRB assay; conditions: A549, 48 h
In short: (§1)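 Cells grown in DMEM with 10% FBS, 5% CO2, 37 0C; seeded at densities set by doubling time, incubated 24 hrs, then exposed continuously 48 hrs to 0.01, 0.1, 1, 10, 100 µM; DMSO-treated cells as negative control. Fixed with cold 10% TCA (4 0C, 1 hr), stained 0.057% SRB 30 min, dye dissolved in 10 mM Tris, OD 510 nm; GI50 from [(Ti-Tz)/(C-Tz)]x100 = 50.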

HeLa = test: Growth inhibition of human HeLa cells after 48 hrs by SRB assay; in short: as §1
[1] = Growth inhibition of human PANC1 cells after 48 hrs by SRB assay; conditions: PANC-1, 48 h; in short: as §1
MDA-MB-231 = test: Growth inhibition of human MDA-MB-231 cells after 48 hrs by SRB assay; conditions: MDA-MB-231, 48 h; in short: as §1

Compound | GI50 (A549) | GI50 (HeLa) | GI50 [1] | GI50 (MDA-MB-231)
Cc1ccn2c(CN3CCOCC3)c(-c3ccccc3)nc2n1 | 1090 nM | 850 nM | 1830 nM | 1430 nM
Oc1ccc(-c2nc3ncccn3c2CN2CCCCC2)cc1 | 6890 nM | 4030 nM | 200 nM | 7230 nM
CN1CCN(Cc2c(-c3ccccc3)nc3ncccn23)CC1 | – | 930 nM | 350 nM | < 10 nM
c1ccc(-c2nc3ncccn3c2CN2CCCCC2)cc1 | 260 nM | 2280 nM | 1310 nM | 30 nM
Cc1ccn2c(CN3CCCC3)c(-c3ccc(O)cc3)nc2n1 | 2480 nM | 4760 nM | 7280 nM | 1200 nM
Cc1ccn2c(CN3CCCCC3)c(C(C)(C)C)nc2n1 | 7390 nM | 450 nM | 960 nM | 350 nM
c1ccc2cc(-c3nc4ncccn4c3CN3CCN(Cc4c(-c5ccc6ccccc6c5)nc5ncccn45)CC3)ccc2c1 | – | 12600 nM | 79400 nM | 31600 nM
c1csc(-c2nc3ncccn3c2CN2CCN(Cc3c(-c4cccs4)nc4ncccn34)CC2)c1 | – | 930 nM | 3700 nM | 7100 nM
Brc1ccc(-c2nc3ncccn3c2CN2CCN(Cc3c(-c4ccc(Br)cc4)nc4ncccn34)CC2)cc1 | – | 890 nM | 60 nM | 1000 nM
COc1cc(OC)n2c(CN3CCN(Cc4c(-c5ccccc5)nc5nc(OC)cc(OC)n45)CC3)c(-c3ccccc3)nc2n1 | – | 9320 nM | 510 nM | 120 nM
Cc1ccn2c(CN3CCCCC3)c(-c3ccccc3)nc2n1 | 4040 nM | 1710 nM | 20 nM | 30 nM
Cc1ccn2c(CN3CCCC3)c(-c3ccccc3)nc2n1 | 4150 nM | 180 nM | 150 nM | 4830 nM
Clc1ccc(-c2nc3ncccn3c2CN2CCN(Cc3c(-c4ccc(Cl)cc4)nc4ncccn34)CC2)cc1 | – | 25600 nM | 240 nM | 4700 nM
Cc1ccc(-c2nc3ncccn3c2CN2CCN(Cc3c(-c4ccc(C)cc4)nc4ncccn34)CC2)cc1 | – | 2800 nM | 380 nM | 2300 nM
CC(C)(C)c1nc2ncccn2c1CN1CCCCC1 | 330 nM | 30 nM | 4510 nM | 1490 nM
c1ccc(-c2nc3ncccn3c2CN2CCNCC2)cc1 | – | 720 nM | 9400 nM | 26700 nM
CN(Cc1c(-c2ccccc2)nc2ncccn12)c1ccccc1 | 5190 nM | 3120 nM | 5760 nM | 320 nM
Cc1ccn2c(CN3CCN(Cc4c(-c5ccccc5)nc5nc(C)ccn45)CC3)c(-c3ccccc3)nc2n1 | – | 12700 nM | 600 nM | 15900 nM
CC(C)(C)c1nc2ncccn2c1CN1CCN(Cc2c(C(C)(C)C)nc3ncccn23)CC1 | – | 2400 nM | 3900 nM | 1100 nM
Clc1ccc(-c2nc3ncccn3c2CN2CCN(Cc3c(-c4ccc(Cl)cc4Cl)nc4ncccn34)CC2)c(Cl)c1 | – | 2720 nM | 27700 nM | 210 nM
COc1cccc2c1C(=O)c1c(O)c3c(c(O)c1C2=O)C[C@@](O)(C(=O)CO)C[C@@H]3O[C@H]1C[C@H](N)[C@H](O)[C@H](C)O1 [DOXORUBICIN] | < 10 nM | 31 nM | 10 nM | 10 nM
c1ccc(-c2nc3ncccn3c2CN2CCCC2)cc1 | 50 nM | 70 nM | 60 nM | 70 nM
Cc1ccc(S(=O)(=O)N2CCN(Cc3c(-c4ccccc4)nc4ncccn34)CC2)cc1 | – | 4500 nM | 110 nM | 12900 nM
c1csc(-c2nc3ncccn3c2CN2CCCC2)c1 | 180 nM | 240 nM | 680 nM | 200 nM
Cc1ccccc1-c1nc2ncccn2c1CN1CCN(Cc2c(-c3ccccc3C)nc3ncccn23)CC1 | – | 480 nM | 120 nM | < 10 nM
Cc1ccn2c(CN3CCN(Cc4c(C(C)(C)C)nc5nc(C)ccn45)CC3)c(C(C)(C)C)nc2n1 | – | 14500 nM | 1400 nM | 25700 nM
c1ccc(-c2nc3ncccn3c2CN2CCN(Cc3c(-c4ccccc4)nc4ncccn34)CC2)cc1 | – | 3240 nM | 140 nM | 270 nM
Cc1ccn2c(CN3CCOCC3)c(-c3ccc(Cl)cc3)nc2n1 | 2570 nM | 160 nM | 1170 nM | 320 nM
c1ccc(-c2nc3ncccn3c2CN2CCOCC2)cc1 | 210 nM | 1670 nM | 770 nM | 1410 nM
